Jurkat tox 60K: cytotoxic compounds reducing Jurkat cell viability. Jurkat E6.1 viability, ATP luminescence, 48 h. inhibition, % at 4 µM. hit rate 1.2% among 56,000. AID 463;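 active = inhibition above the mean inhibition of all tested compounds plus 3 SD, cut at about 28% in these data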
H69AR growth 86K: blocks growth of human H69AR lung tumor cells; H69AR lung tumor viability, ATP luminescence, 72 h; hits give low values; viability, % at 10 µM; hit rate 6% among 85,000; AID 598;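 active = viability at or below 40%; inactive = viability above 40%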;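 note: multidrug resistant small cell line overexpressing MRP-1 efflux transporter; 100% = mean luminescence of untreated control wells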
E coli WT exp: blocks growth of wild type E. coli BW25113. OD600 absorbance. growth inhibition, % at 100 µM. hit rate 0.15% among 98,000. AID 710;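 active = growth inhibition above about 50% at one test dose, limit read from the data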;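 note: growth measured after 20 h incubation at 37 °C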
HUVEC prolif 384: human endothelial cell proliferation inhibition; HUVEC proliferation, CellTiter-Glo luminescence, 72 h; hits give low values; viability, % at 10 µM (by protocol); hit rate 1.1% among 86,000; AID 648;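 active = viability at or below 30%; inactive = viability above 30%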;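 note: 100% = median luminescence of DMSO-only cell control wells on each plate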
Fibroblast inh: blocks proliferation of human lung fibroblasts. LL 47 human lung fibroblast viability, ATP luminescence; hits give low values. hit rate 1.1% among 85,000. viability, % at 10 µM. AID 719;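 active = viability at or below 50% in the single dose screen; inactive = viability above 50%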;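 note: compound exposure lasted 72 h before the ATP readout; 100% = median luminescence of untreated cell-only wells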
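material = human LL 47 lung fibroblast cells | dosing = compounds added from tenfold dosing solution, 0.1% DMSO final | timing = overnight cell rest, 72 h compound treatment at 37 °C | measured by = CellTiter-Glo luminescence measuring cellular ATP | evaluation = % viability versus median cells-only luminescence | control set = cell-only wells, no compound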
Ecoli tolC: blocks growth of E. coli BW25113 tolC mutant | OD615 | growth inhibition, % at 10 µM (by protocol) | hit rate 2.2% among 65,000;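 active = growth inhibition at or above a cutoff equal to the mean over every tested compound plus 3 SD, cut at about 60% in these data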;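 note: growth measured after 20 h incubation at 37 °C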
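Material: E. coli BW25113 ΔtolC::kan, tolC deletion mutant strain. Measure: percent growth inhibition. Schedule: 37 °C, 20 h exposure. Doses: single-point testing at 10 µM. Signal: A615 absorbance measurement. Buffer or medium: kanamycin-containing LB broth (50 µg/mL).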
The depositor's hits bear a star; · = no result given. Hits are enriched below; roughly 6.4% of the tested compounds scored in any of these assays.

SMILES | Jurkat tox 60K | H69AR growth 86K | E coli WT exp | HUVEC prolif 384 | Fibroblast inh | Ecoli tolC
CCOC(=O)c1ccccc1NS(=O)(=O)c1ccc(OCC)cc1 | · | 13* | 0 | 65 | 64 | ·
COc1ccc(OC)c(NC(=O)Nc2nnc(N3CCC(C)CC3)s2)c1 | -14 | 78 | · | 123 | 104 | -3
Cc1ccc2[nH]c3c(N4CCc5ccccc5C4)ncnc3c2c1 | · | 61 | -10 | 52 | 74 | ·
CC1=CC(C)(C)N2C(=O)C3(C(C#N)=C(N)Oc4cc(O)ccc43)c3cccc1c32 (stereo not drawn) | -4 | 41 | 13 | 69 | 108 | 100*
COC(=O)c1cc(NC(=O)Cc2ccccc2[N+](=O)[O-])cc(C(=O)OC)c1 | · | · | 0 | · | · | ·
COC(=O)C1=C(NC(=O)c2cccc(C)c2)CCS1 | -5 | · | · | · | · | 5
CCOC(=O)c1sc(NC(=O)c2noc3c2CCCC3)c(C(=O)OCC)c1C | -6 | · | · | · | · | -12
Cc1ccc(-c2cc(NC(=O)CCl)n(-c3ccccc3)n2)cc1 | · | 0.9* | -3 | 9.6* | 3.3* | ·
Oc1cc2c(cc1CN1CCN(c3cccc(C(F)(F)F)c3)CC1)CCC2 | · | 102 | -6 | 104 | 98 | ·
COC(=O)/C(=C\Nc1ccc(Cl)cc1Cl)NC(=O)c1ccc(Cl)cc1Cl | · | 21* | -4 | 27* | 89 | ·
O=C(c1ccco1)N1CCN(C(=O)C2CCN(S(=O)(=O)Cc3ccccc3)CC2)CC1 | -10 | 100 | 4 | 91 | 90 | -9
CC(=O)c1ccccc1Oc1nc(CN2CCOCC2)nc2scc(-c3cccs3)c12 | 6 | 30* | -18 | 75 | · | 11
CCN(CC)c1nc(N)nc(N(c2ccccc2)c2ccccc2)n1 | · | 73 | -2 | 85 | 82 | ·
CN1CCN(c2cc3c(c4c2[nH]c2ccccc24)C(=O)CC(C)(C)C3)CC1 | 10 | 0.9* | 22 | 3.3* | 19* | -4
Cc1ccc(Nc2nc(N)nc(CN3CCC(C)CC3)n2)c(C)c1 | · | 33* | · | 86 | 94 | ·
COc1ccc(N/C(N)=N/c2nc(CSc3ccc(Cl)cc3)cc(=O)[nH]2)cc1 | · | 16* | -3 | 54 | 94 | ·
CCC(C)NS(=O)(=O)c1ccc(S(=O)(=O)N(CC(=O)Nc2ccccc2)CC2CCCO2)cc1 (stereo not drawn) | · | 85 | -10 | 99 | 96 | ·
N#Cc1c(NC(=O)CSc2ccccn2)oc(-c2ccccc2)c1-c1ccccc1 | · | 82 | -5 | 97 | 105 | ·
Cc1cc(C)c(-c2cc(NC(=O)CSc3n[nH]c(N)n3)n(-c3ccccc3)n2)cc1C | · | · | -7 | · | · | ·
O=C(Oc1ccccc1)c1cccc2cccnc12 | 1 | 0.8* | 21 | 87 | 36* | -10
COn1c(C)c(C(C)=O)c2c3nonc3ccc21 | -10 | 33* | 1 | 80 | 90 | 0
COc1ccc(Cl)cc1NS(=O)(=O)c1ccc(OC)c(OC)c1 | · | 95 | · | 91 | 104 | ·
O=C(Nc1ccccc1NC(=O)c1ccco1)c1ccco1 | -8 | 96 | 10 | 112 | 102 | -15
C=CCN1C(c2ccc(OCC)cc2)=CS/C1=C(\C#N)c1nnc2n1CCCCC2 | 9 | 34* | -3 | 68 | 100 | 34
C=CCNC(=O)C1CC(c2cccc(OC)c2)=NO1 (stereo not drawn) | -2 | 2.8* | 0 | 94 | 96 | -7
SMILES | Jurkat tox 60K | H69AR growth 86K | E coli WT exp | HUVEC prolif 384 | Fibroblast inh | Ecoli tolC
O=C1COc2ccc(C(=O)CSc3nnc(Cc4cccs4)n3-c3ccc(Cl)cc3)cc2N1 | · | 27* | -12 | 83 | 98 | ·
CCOC(=O)c1sc2c(c1C)C(c1cccs1)C1=C(CCCC1=O)N2 (stereo not drawn) | -1 | 79 | -7 | 81 | 100 | 80*
COc1ccc(CC(=O)Nc2nc(C)cs2)cc1OC | 37* | 84 | 7 | 102 | · | 14
CCOc1ccc(S(=O)(=O)N2c3ccccc3CC2C)cc1 (stereo not drawn) | · | 25* | -8 | 48 | 52 | ·
Cc1csc(NC(=O)C2CCCN(S(=O)(=O)c3ccc(Br)s3)C2)n1 (stereo not drawn) | · | 71 | -3 | 107 | 104 | 71*
O=C(Nc1ccncc1)C1CCCN(S(=O)(=O)c2cccc3cccnc23)C1 (stereo not drawn) | 89* | 24* | 10 | 67 | 57 | 1
COc1ccc2[nH]c3c(=O)n(CCCCC(=O)N4CCC(C(N)=O)CC4)c(=S)[nH]c3c2c1 | 8 | 91 | 5 | 105 | 107 | 100*
COc1ccc2cc(C)c3nnc(SCC(=O)Nc4nc(-c5ccccc5)cs4)n3c2c1 | · | · | -8 | · | · | ·
O=C(Nc1ccc(Cl)cc1C(=O)Nc1ccncc1)c1ccco1 | 8 | 36* | 5 | 73 | 70 | 16
Cc1sc(NC(=O)CSc2nnnn2C2CCCCC2)c(C#N)c1C | · | · | 3 | · | · | ·
CCCNC(=O)c1cn(CC)c2cc(N3CCN(C)CC3)c(F)cc2c1=O | · | 55 | 100* | 96 | 98 | ·
O=C(Cn1nc(Cl)nc1Cl)c1cc2ccccc2oc1=O | -3 | 32* | 3 | 90 | 99 | 20
COc1ccccc1N1CCN(CC(=O)c2c(C)[nH]c3cc(C)ccc23)CC1 | 7 | 37* | -1 | 32 | 100 | 41
COC(=O)CNc1nc(-c2cccnc2)nc2ccccc12 | · | 81 | 1 | 88 | 97 | 19
COc1ccccc1/C=N/n1c(C)nnc1-n1nc(C)cc1C | · | 94 | -6 | 101 | 106 | ·
COc1ccc(C(c2sc3ncnn3c2O)N2CC(C)OC(C)C2)cc1OC (stereo not drawn) | -4 | 97 | 1 | 29* | 88 | -6
O=c1[nH]c2cc3c(cc2cc1CN(CC1CCCO1)S(=O)(=O)c1ccc(Cl)cc1)OCCO3 (stereo not drawn) | 0 | 12* | -1 | 74 | 95 | -12
O=C(CC1C(=O)N(c2ccccc2)C(=O)N1C1CCCCC1)Nc1ccccc1 (stereo not drawn) | · | 113 | 1 | 114 | 106 | ·
Cn1c(=O)n(CCN2CCOCC2)c(=O)c2c1nc1n2CCN1c1ccccc1 | 8 | 96 | · | 97 | 94 | -28
CN1CCN(c2ccc([N+](=O)[O-])cc2C(=O)c2ccc(Cl)cc2)CC1 | · | · | -5 | · | · | ·
CC(=O)Nc1ccc(-c2cc(NC(C)=O)n(-c3ccccc3)n2)cc1 | -6 | 86 | 1 | 87 | 105 | -10
O=C(Oc1cccc2cccnc12)c1ccco1 | · | 1.5* | · | 64 | 5.2* | ·
COC(=O)c1ccc(CSc2nc3ccccc3c(=O)n2Cc2ccco2)o1 | 8 | 91 | -12 | 88 | 102 | 42

Screens from PubChem BioAssay.
